Test results as given in ChEMBL document CHEMBL3784976 (J Med Chem, 2016).

Tests used:
[1] = target: T1, Transient receptor potential cation channel subfamily A member 1 (Homo sapiens, UniProt O75762); experiment: Antagonist activity at human TRPA1 expressed in tetracycline-inducible T-REx expression system transfected CHO cells assessed as inhibition of AITC-induced Ca2+ influx preincubated for 2 mins followed by AITC addition measured for 2 mins by Fluo-4 dye based FLIPR assay; format: cell-based
[2] = target: T2, Transient receptor potential cation channel subfamily A member 1 (Rattus norvegicus, UniProt Q6RI86); experiment: Antagonist activity at rat TRPA1 expressed in tetracycline-inducible T-REx expression system transfected CHO cells assessed as inhibition of AITC-induced Ca2+ influx preincubated for 2 mins followed by AITC addition measured for 2 mins by Fluo-4 dye based FLIPR assay; format: cell-based
[3] = Apparent intrinsic clearance in rat liver microsomes; format: ADME; details: read-out: CLH(app)
[4] = Apparent intrinsic clearance in human liver microsomes; format: ADME; details: read-out: CLH(app)
[5] = target: T1, Transient receptor potential cation channel subfamily A member 1; experiment: Agonist activity at human TRPA1 expressed in tetracycline-inducible T-REx expression system transfected CHO cells assessed as increase in Ca2+ influx measured for 2 mins by Fluo-4 dye based FLIPR assay; format: cell-based
Summary of the method: (§1)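 FLIPR Tetra Ca2+ flux with Fluo-4 NW dye plus probenecid. Cells were seeded 24 h ahead in medium with […]. Dye loading ran 30 min at 37 °C, then 30 min at RT. Compound was added and agonist signal read for 2 min. Data were expressed as POC of DMSO (low) vs saturating AITC (high: 15 μM human, 200 μM rat) and fitted to a four-parameter equation.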

[6] = target: T2, Transient receptor potential cation channel subfamily A member 1; experiment: Agonist activity at rat TRPA1 expressed in tetracycline-inducible T-REx expression system transfected CHO cells assessed as increase in Ca2+ influx measured for 2 mins by Fluo-4 dye based FLIPR assay; format: cell-based; summary of the method: as §1
[7] = target: Transient receptor potential cation channel subfamily V member 1 (Homo sapiens, UniProt Q8NER1); experiment: Antagonist activity at human TRPV1 expressed in CHO cells assessed as inhibition of capsaicin-induced Ca2+ influx preincubated for 2.5 mins followed by capsaicin addition measured for 1 min by luminescence assay; format: cell-based
[8] = target: T2, Transient receptor potential cation channel subfamily A member 1; experiment: Antagonist activity at rat TRPA1 expressed in tetracycline-inducible T-REx expression system transfected CHO cells assessed as inhibition of AITC-induced 45Ca2+ uptake preincubated for 1 min followed by AITC addition measured after 12 mins; format: cell-based
[9] = target: T1, Transient receptor potential cation channel subfamily A member 1; experiment: Antagonist activity at human TRPA1 expressed in tetracycline-inducible T-REx expression system transfected CHO cells assessed as inhibition of AITC-induced 45Ca2+ uptake preincubated for 1 min followed by AITC addition measured after 12 mins; format: cell-based
[10] = target: T2, Transient receptor potential cation channel subfamily A member 1; experiment: Agonist activity at rat TRPA1 expressed in tetracycline-inducible T-REx expression system transfected CHO cells by 45Ca2+ uptake assay; format: cell-based
[11] = target: T1, Transient receptor potential cation channel subfamily A member 1; experiment: Agonist activity at human TRPA1 expressed in tetracycline-inducible T-REx expression system transfected CHO cells by 45Ca2+ uptake assay; format: cell-based
[12] = target: Transient receptor potential cation channel subfamily V member 3 (Rattus norvegicus); experiment: Antagonist activity at rat TRPV3 expressed in tetracycline-inducible T-REx expression system transfected CHO cells assessed as inhibition of […]-induced Ca2+ influx preincubated for 1 min followed by […] addition measured for 1 min by luminescence assay
[13] = system: Rattus norvegicus; experiment: fCmax in rat at 30 mg/kg, po; format: ADME, organism-based; details: in vivo
Summary of the method: (§2)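 Rats dosed orally at 30 mg/kg, or 10 mg/kg for one analogue, in 1% Tween 80/2% HPMC/97% water with methanesulfonic acid, pH 2.2.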

[14] = Cmax in rat at 30 mg/kg, po; format: ADME, organism-based; design: dose 30 mg/kg, route oral; details: in vivo
Summary of the method: (§3)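 Rat oral PK at 30 mg/kg (10 mg/kg for one analogue) in 1% Tween 80/2% HPMC/97% water with methanesulfonic acid, pH 2.2.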

[15] = Fraction unbound in rat plasma; format: ADME, cell-free
[16] = Clearance in rat at 0.5 mg/kg, iv as single dose; format: ADME, organism-based; details: in vivo
[17] = system: Rattus norvegicus; experiment: Unbound clearance in rat at 0.5 mg/kg, iv as single dose; format: ADME, organism-based; details: in vivo
Summary of the method: (§4)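 Single intravenous dose of 0.5 mg/kg given to rats, formulated in 100% DMSO.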

[18] = Volume of distribution at steady state in rat at 0.5 mg/kg, iv as single dose; format: ADME, organism-based; details: in vivo, read-out: Vdss; summary of the method: as §4
[19] = Half life in rat at 0.5 mg/kg, iv administered as single dose; format: ADME, organism-based; details: in vivo; summary of the method: as §4
[20] = AUC (infinity) in rat at 30 mg/kg, po; format: ADME, organism-based; design: dose 30 mg/kg, time infinity, route oral; details: in vivo; summary of the method: as §3
[21] = Tmax in rat at 30 mg/kg, po; format: ADME, organism-based; details: in vivo; summary of the method: as §2
[22] = Half life in rat at 30 mg/kg, po; format: ADME, organism-based; details: in vivo; summary of the method: as §2
[23] = Oral bioavailability in rat at 30 mg/kg; format: ADME, organism-based; details: in vivo; summary of the method: as §2
[24] = Ratio of fCmax in rat at 30 mg/kg, po to IC50 for rat TRPA1 expressed in tetracycline-inducible T-REx expression system transfected CHO cells by 45Ca2+ uptake assay
[25] = system: Liver microsome; experiment: Drug metabolism in rat liver microsomes assessed as 3-((3-(2-(4-Chlorophenyl)-2-hydroxyethyl)-1,2,4-oxadiazol-5-yl)-methyl)pyrido[2,3-d]pyrimidin-4(3H)-one formation; format: ADME
[26] = system: Liver microsome; experiment: Drug metabolism in human liver microsomes assessed as 3-((3-(2-(4-Chlorophenyl)-2-hydroxyethyl)-1,2,4-oxadiazol-5-yl)-methyl)pyrido[2,3-d]pyrimidin-4(3H)-one formation; format: ADME
[27] = AUC (infinity) in rat at 10 mg/kg, po; format: ADME, organism-based; design: dose 10 mg/kg, time infinity, route oral; details: in vivo; summary of the method: as §3
[28] = system: Rattus norvegicus; experiment: fCmax in rat at 10 mg/kg, po; format: ADME, organism-based; details: in vivo; summary of the method: as §2
[29] = Tmax in rat at 10 mg/kg, po; format: ADME, organism-based; details: in vivo; summary of the method: as §2
[30] = Half life in rat at 10 mg/kg, po; format: ADME, organism-based; details: in vivo; summary of the method: as §2
[31] = Cmax in rat at 10 mg/kg, po; format: ADME, organism-based; design: dose 10 mg/kg, route oral; details: in vivo; summary of the method: as §3
[32] = Ratio of fCmax in rat at 10 mg/kg, po to IC50 for rat TRPA1 expressed in tetracycline-inducible T-REx expression system transfected CHO cells by 45Ca2+ uptake assay
Summary of the method: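 Rat oral PK dosed at 10 mg/kg in 1% Tween 80/2% HPMC/97% water/methanesulfonic acid pH 2.2. Unbound Cmax divided by rat TRPA1 45Ca2+ IC50.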

T2 sequence (Q6RI86 whole entry): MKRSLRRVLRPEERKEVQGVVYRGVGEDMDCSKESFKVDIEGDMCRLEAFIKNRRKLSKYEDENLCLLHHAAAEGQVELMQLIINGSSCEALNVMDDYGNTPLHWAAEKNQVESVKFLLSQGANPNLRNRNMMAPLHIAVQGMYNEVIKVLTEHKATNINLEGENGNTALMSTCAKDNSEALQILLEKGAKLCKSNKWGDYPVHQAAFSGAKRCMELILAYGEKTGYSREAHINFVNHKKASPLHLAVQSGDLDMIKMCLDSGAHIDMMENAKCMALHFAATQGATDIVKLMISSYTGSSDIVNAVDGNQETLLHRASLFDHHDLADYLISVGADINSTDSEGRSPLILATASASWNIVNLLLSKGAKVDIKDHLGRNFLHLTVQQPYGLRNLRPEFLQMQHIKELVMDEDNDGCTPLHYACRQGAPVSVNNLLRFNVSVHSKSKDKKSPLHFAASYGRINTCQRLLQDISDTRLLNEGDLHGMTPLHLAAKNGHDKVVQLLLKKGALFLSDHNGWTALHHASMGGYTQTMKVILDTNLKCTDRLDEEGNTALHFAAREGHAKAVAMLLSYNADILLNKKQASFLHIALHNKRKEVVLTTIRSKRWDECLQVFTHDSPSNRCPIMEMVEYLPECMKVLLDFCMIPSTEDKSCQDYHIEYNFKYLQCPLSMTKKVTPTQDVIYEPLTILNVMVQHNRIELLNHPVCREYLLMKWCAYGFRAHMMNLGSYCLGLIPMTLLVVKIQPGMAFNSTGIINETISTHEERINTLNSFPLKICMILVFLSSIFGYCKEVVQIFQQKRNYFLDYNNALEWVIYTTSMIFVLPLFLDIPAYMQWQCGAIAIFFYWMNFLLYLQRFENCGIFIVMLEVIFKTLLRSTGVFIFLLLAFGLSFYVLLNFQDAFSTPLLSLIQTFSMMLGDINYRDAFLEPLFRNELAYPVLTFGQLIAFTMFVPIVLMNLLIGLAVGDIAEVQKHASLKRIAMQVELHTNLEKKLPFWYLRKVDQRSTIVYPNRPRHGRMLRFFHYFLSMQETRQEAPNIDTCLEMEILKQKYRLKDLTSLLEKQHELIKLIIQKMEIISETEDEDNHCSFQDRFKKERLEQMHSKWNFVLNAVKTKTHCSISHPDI
T1 sequence (O75762 whole entry): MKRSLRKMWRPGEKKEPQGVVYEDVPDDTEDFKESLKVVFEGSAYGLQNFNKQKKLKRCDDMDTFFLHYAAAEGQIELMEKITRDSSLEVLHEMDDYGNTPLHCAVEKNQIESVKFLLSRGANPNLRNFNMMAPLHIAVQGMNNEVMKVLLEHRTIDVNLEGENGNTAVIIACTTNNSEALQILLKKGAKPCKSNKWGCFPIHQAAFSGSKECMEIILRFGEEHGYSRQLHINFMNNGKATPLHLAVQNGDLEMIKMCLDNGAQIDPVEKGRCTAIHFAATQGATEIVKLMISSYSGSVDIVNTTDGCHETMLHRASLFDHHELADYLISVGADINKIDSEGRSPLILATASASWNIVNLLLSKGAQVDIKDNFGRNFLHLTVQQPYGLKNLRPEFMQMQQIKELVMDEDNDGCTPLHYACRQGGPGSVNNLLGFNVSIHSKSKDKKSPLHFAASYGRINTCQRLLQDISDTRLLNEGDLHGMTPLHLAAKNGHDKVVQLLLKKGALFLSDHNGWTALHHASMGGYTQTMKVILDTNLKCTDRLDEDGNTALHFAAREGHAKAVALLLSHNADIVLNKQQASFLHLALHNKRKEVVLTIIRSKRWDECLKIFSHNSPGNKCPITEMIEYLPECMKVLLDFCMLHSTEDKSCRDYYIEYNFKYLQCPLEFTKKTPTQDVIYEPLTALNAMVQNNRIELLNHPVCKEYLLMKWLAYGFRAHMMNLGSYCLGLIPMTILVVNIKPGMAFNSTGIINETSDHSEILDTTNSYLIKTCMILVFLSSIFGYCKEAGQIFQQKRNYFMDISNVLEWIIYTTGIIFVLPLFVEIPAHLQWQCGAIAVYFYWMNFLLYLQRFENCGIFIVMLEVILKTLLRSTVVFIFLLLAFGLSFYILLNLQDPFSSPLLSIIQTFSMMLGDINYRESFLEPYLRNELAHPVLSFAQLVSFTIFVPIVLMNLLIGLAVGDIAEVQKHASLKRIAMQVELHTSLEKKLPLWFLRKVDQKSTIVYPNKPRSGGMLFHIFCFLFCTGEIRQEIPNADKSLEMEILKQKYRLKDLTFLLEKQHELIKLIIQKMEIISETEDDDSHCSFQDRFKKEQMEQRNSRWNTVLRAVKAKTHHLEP
Chain of Transient receptor potential cation channel subfamily V member 1 (Q8NER1 whole entry): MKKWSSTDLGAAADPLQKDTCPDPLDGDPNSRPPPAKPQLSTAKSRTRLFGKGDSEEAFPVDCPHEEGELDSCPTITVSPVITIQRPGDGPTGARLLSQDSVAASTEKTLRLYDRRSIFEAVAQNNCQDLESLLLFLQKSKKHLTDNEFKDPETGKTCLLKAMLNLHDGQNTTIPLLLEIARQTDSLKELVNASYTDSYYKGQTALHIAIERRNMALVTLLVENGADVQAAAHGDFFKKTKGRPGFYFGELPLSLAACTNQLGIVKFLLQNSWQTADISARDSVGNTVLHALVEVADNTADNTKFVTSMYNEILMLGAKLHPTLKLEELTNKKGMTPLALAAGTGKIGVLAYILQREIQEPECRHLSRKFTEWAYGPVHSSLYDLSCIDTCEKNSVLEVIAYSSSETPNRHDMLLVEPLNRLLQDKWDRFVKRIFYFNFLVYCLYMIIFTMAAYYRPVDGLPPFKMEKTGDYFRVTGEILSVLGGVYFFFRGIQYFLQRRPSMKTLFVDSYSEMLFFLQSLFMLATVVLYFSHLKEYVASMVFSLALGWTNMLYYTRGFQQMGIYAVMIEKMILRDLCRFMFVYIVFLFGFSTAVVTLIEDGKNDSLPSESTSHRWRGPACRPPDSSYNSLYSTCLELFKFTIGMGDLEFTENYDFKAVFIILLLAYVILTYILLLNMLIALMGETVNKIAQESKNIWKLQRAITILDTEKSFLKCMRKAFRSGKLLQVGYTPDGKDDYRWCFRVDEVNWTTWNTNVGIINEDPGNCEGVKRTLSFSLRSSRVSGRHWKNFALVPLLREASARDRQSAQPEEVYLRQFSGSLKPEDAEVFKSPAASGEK

Structure (SMILES) | IC50 [1] | IC50 [2] | microsomal CLint [3] | microsomal CLint [4] | further results
Cc1ccc2ncn(CC(=O)NCCc3ccc(Cl)cc3)c(=O)c2c1 | 0.265 µM | 0.287 µM |  |  | 
O=C(Cn1cnc2cnccc2c1=O)NCCc1ccc(Cl)cc1 | 1.71 µM | 1.08 µM | 179 µL/min/mg | 14 µL/min/mg | 
N#Cc1cccc2c(=O)n(CC(=O)NCCc3ccc(Cl)cc3)cnc12 | 0.201 µM | 0.056 µM | 297 µL/min/mg | 49 µL/min/mg | 
COc1ccccc1CCNC(=O)Cn1cnc2c(C)cccc2c1=O | > 16.7 µM | > 16.7 µM |  |  | 
O=C(Cn1cnc2c(F)cccc2c1=O)NCCc1ccc(Cl)cc1 | 1.33 µM | 0.791 µM | 186 µL/min/mg | 40 µL/min/mg | 
COc1ccc(CCNC(=O)Cn2cnc3c(C)cccc3c2=O)cc1 |  | 1.37 µM |  |  | 
Cc1cccc2c(=O)n(CC(=O)NCCc3ccc(OC(F)F)cc3)cnc12 | 0.685 µM | 0.142 µM | > 399 µL/min/mg | 194 µL/min/mg | EC50 [5]: > 25 µM; EC50 [6]: > 25 µM; IC50 [7]: > 20 µM; IC50 [8]: 2.62 µM; IC50 [9]: 6.27 µM; EC50 [10]: > 47 µM; EC50 [11]: > 47 µM; IC50 [12]: > 20 µM
COc1cccc(CCNC(=O)Cn2cnc3c(C)cccc3c2=O)c1 | > 16.7 µM | > 16.7 µM |  |  | 
Cc1ccnc2ncn(Cc3nc(CCc4ccc(Cl)cc4)no3)c(=O)c12 | 0.016 µM | 0.035 µM | > 399 µL/min/mg | 340 µL/min/mg | 
Cc1ccc2c(=O)n(CC(=O)NCCc3ccc(Cl)cc3)cnc2c1 | > 4.2 µM | > 16.7 µM | 829 µL/min/mg | 144 µL/min/mg | 
O=c1c2cccnc2ncn1Cc1noc(CCc2ccc(Cl)cc2)n1 | 0.156 µM | 0.089 µM | 122 µL/min/mg | 35 µL/min/mg | fCmax [13]: 1 µM; Cmax [14]: 10.3 µM; fraction unbound [15]: 0.093; IC50 [8]: 0.411 µM; IC50 [9]: 1.58 µM; EC50 [10]: > 40 µM; EC50 [11]: > 40 µM; clearance [16]: 36.7 mL/min/kg; CL free [17]: 400 mL/min/kg; Vd [18]: 1 L/kg; half-life [19]: 0.4 h; AUC(0-inf) [20]: 19.2 µM·h; Tmax [21]: 0.5 h; half-life [22]: 4 h; bioavailability [23]: 52%; Ratio [24]: 3
O=c1c2cccnc2ncn1Cc1nc(CC(F)c2ccc(Cl)cc2)no1 (racemic) | 0.041 µM | 0.031 µM | 94 µL/min/mg | 56 µL/min/mg | 
Cn1cnc2ncn(Cc3noc(CCc4ccc(Cl)cc4)n3)c(=O)c21 | 0.211 µM | 0.136 µM | 44 µL/min/mg | 19 µL/min/mg | 
Cc1cccc2ncn(CC(=O)NCCc3ccc(Cl)cc3)c(=O)c12 | 0.07 µM | 0.112 µM | 736 µL/min/mg | 301 µL/min/mg | 
O=c1c2cccnc2ncn1Cc1nc(CCc2ccc(Cl)cc2)no1 | 0.041 µM | 0.021 µM | 131 µL/min/mg | 32 µL/min/mg | fraction unbound [15]: 0.144; Drug metabolism [25]: metabolite_detected; Drug metabolism [26]: metabolite_detected; IC50 [8]: 0.12 µM; IC50 [9]: 0.376 µM; EC50 [10]: > 40 µM; EC50 [11]: > 40 µM; clearance [16]: 98.3 mL/min/kg; Vd [18]: 2 L/kg; half-life [19]: 0.3 h
C/C(=C\c1noc(Cn2cnc3ncn(C)c3c2=O)n1)c1ccc(Cl)cc1 | 0.071 µM | 0.075 µM | < 14 µL/min/mg | < 14 µL/min/mg | fraction unbound [15]: 0.033; AUC(0-inf) [27]: 117 µM·h; fCmax [28]: 0.2 µM; Tmax [29]: 2 h; half-life [30]: 10 h; Cmax [31]: 6.5 µM; Ratio [32]: 4; IC50 [8]: 0.055 µM; IC50 [9]: 0.063 µM; EC50 [10]: > 40 µM; EC50 [11]: > 40 µM
O=C(Cn1cnc2ncccc2c1=O)NCCc1ccc(Cl)cc1 | 1.18 µM | 1.17 µM | 18 µL/min/mg | < 14 µL/min/mg | 
O=C(Cn1cnc2c(C(F)(F)F)cccc2c1=O)NCCc1ccc(Cl)cc1 | 0.286 µM | 0.306 µM | > 399 µL/min/mg | 397 µL/min/mg | 
O=C(Cn1cnc2ccccc2c1=O)NCCc1ccc(Cl)cc1 | > 16.7 µM |  | 104 µL/min/mg | 31 µL/min/mg | 
C/C(=C\c1nc(Cn2cnc3ncn(C)c3c2=O)no1)c1ccc(Cl)cc1 | 0.165 µM | 0.274 µM | < 14 µL/min/mg | 76 µL/min/mg | 
Cc1cccc2c(=O)n(CC(=O)NCCc3ccccc3)cnc12 | > 8.33 µM |  |  |  | 
COc1cccc2c(=O)n(CC(=O)NCCc3ccc(Cl)cc3)cnc12 | 1.46 µM | 2.15 µM | 455 µL/min/mg | 34 µL/min/mg | 
Cc1cccc2c(=O)n(CC(=O)NCCc3ccc(Cl)cc3)cnc12 | 0.802 µM | 0.358 µM | 706 µL/min/mg | 224 µL/min/mg | 
C/C(=C\c1nc(Cn2cnc3ncccc3c2=O)no1)c1ccc(Cl)cc1 |  |  |  |  | fCmax [13]: 0.1 µM; Cmax [14]: 8 µM; fraction unbound [15]: 0.012; Vd [18]: 1.4 L/kg; half-life [19]: 4.2 h; AUC(0-inf) [20]: 94.9 µM·h; Tmax [21]: 2.7 h; half-life [22]: 5.1 h; bioavailability [23]: 32%
